Results published in ChEMBL document CHEMBL3739310, “Deguelins, Natural Product Modulators of NF1-Defective Astrocytoma Cell Growth Identified by High-Throughput Screening of Partially Purified Natural Product Extracts” (J Nat Prod, 2015).
Activity calls are given as the source filed them. The rule behind the calls is not given here.

Columns and labels:
[1] = Growth inhibition of Nf1 defective and Trp53 defective mouse K5001 cells after 2 days by XTT assay; settings: K5001, 2 days
KR158 = assay: Induction of apoptosis in Nf1 defective and Trp53 defective mouse KR158 cells assessed as DNA fragmentation at 10 uM up to 48 hrs by ELISA; assay type: functional, cell-based
[2] = Growth inhibition of Nf1 defective and Trp53 defective mouse KR158 cells after 2 days by XTT assay; settings: KR158, 2 days
[3] = Growth inhibition of Nf1 defective and Trp53 defective mouse primary astrocytes after 2 days by XTT assay; settings: Astrocyte
[4] = Growth inhibition of Nf1 defective and Trp53 defective mouse K1492 cells after 2 days by XTT assay; settings: K1492, 2 days
[5] = Induction of ROS generation in Nf1 defective and Trp53 defective mouse K5001 cells at 10 uM after 6 hrs by DCFDA fluorogenic dye-based fluorimetric analysis; assay type: functional
How it was run: (§1)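 Cells plated at 1000/well in black-wall, clear-bottom, polylysine-coated 384-well plates and treated 6 h with 10 μM compound or DMSO control. Carboxymethyl H2DCFDA (10 mM stock in DMSO) added at 25 μM final for the last 1 h. After two PBS washes, cell-associated fluorescence read bottom-mode at Ex 495/Em 529 nm. Result expressed as T/C ratio versus untreated controls, means ± SD.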

K5001 = assay: Induction of apoptosis in mouse Nf1 defective and Trp53 defective K5001 cells assessed as DNA fragmentation at 10 uM up to 48 hrs by ELISA; assay type: functional, cell-based
[6] = molecular target: RAC-alpha serine/threonine-protein kinase (Mus musculus) (UniProt P31750); assay: Inhibition of AKT phosphorylation in Nf1 defective and Trp53 defective mouse K5001 cells; assay type: cell-based
[7] = Induction of ROS generation in Nf1 defective and Trp53 defective mouse K1492 cells at 10 uM after 6 hrs DCFDA fluorogenic dye-based fluorimetric analysis; assay type: functional
How it was run: as §1

[8] = molecular target: RAC-alpha serine/threonine-protein kinase (Mus musculus) (UniProt P31750); assay: Inhibition of AKT phosphorylation in Nf1 defective and Trp53 defective mouse K1492 cells; assay type: cell-based
[9] = Induction of ROS generation in Nf1 defective and Trp53 defective mouse KR158 cells at 10 uM after 6 hrs DCFDA fluorogenic dye-based fluorimetric analysis; assay type: functional
How it was run: as §1

[10] = Growth inhibition of Nf1 defective and Trp53 defective mouse KR158 cells at 80 uM after 2 days by XTT assay; settings: KR158, 2 days, read-out: GI

Sequence of RAC-alpha serine/threonine-protein kinase (Mus musculus) (P31750 whole entry): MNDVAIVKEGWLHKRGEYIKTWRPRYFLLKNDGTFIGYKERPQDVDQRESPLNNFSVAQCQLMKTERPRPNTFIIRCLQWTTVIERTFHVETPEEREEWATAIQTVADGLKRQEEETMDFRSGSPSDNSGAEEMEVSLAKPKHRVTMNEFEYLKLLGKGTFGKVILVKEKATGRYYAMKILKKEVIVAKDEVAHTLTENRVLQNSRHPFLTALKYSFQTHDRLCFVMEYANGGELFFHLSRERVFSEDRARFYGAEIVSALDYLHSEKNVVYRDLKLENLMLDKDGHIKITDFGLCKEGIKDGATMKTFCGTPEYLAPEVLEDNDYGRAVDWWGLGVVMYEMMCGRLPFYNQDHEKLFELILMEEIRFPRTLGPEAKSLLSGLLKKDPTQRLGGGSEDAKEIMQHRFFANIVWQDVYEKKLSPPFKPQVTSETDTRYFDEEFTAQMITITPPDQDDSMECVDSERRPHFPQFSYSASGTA

Row | Structure (SMILES) | IC50 [1] | Activity (KR158) | IC50 [2] | IC50 [3] | IC50 [4] | fold change (FC) [5] | Activity (K5001) | inhibition [6] | fold change (FC) [7] | inhibition [8] | fold change (FC) [9] | inhibition of growth at 80 µM [10]
1 | COc1cc2c(cc1OC)[C@@H]1C(=O)c3ccc4c(c3O[C@@H]1CO2)C=CC(C)(C)O4 [DEGUELIN] | 1200 nM | inactive | 12.6 µM | > 80 µM | > 80 µM | 3.5 | inactive | inactive | 5.6 | inactive | 3.9 | 
2 | COc1cc2c(cc1OC)-c1c(oc3c4c(ccc3c1=O)OC(C)(C)C=C4)CO2 [DEHYDRODEGUELIN] | 1200 nM | inactive | > 80 µM | > 80 µM | > 80 µM |  | inactive | inactive |  | inactive |  | 40%
